Results on 13 compounds are retold here after ChEMBL document CHEMBL1141143, “Novel 17beta-substituted conformationally constrained neurosteroids that modulate GABA A receptors” (J Med Chem, 2005).

The target of the assay is GABA-A receptor; anion channel (Rattus norvegicus) (UniProt O09028+P15431+P18506+P18508+P19969+P20236+P23574+P23576+P28471+P28473+P30191+P62813+P63079+P63138+Q91ZM7+Q9ES14). In words: Displacement of [3H]EBOB from GABA-A receptors of rat cerebellum. Type of assay: tissue-based. The method in brief:
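Rat cerebellar synaptosomal membranes: homogenized in 0.32 M sucrose, differentially centrifuged, water-lysed, Tris HCl (pH 7.4) washed, frozen; thawed membranes spun in 50 mM Tris HCl with 0.2 M NaCl. Incubated 2 h at 25 °C with 1 nM [3H]EBOB; nonspecific binding with 50 µM picrotoxin. Duplicates filtered on GF/B. Specific binding ratio with/without steroid fitted by nonlinear regression; mean ± SEM.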
(In general: Displacement assays read how much labelled ligand stays bound in the presence of the test substance.)
The compound `C#C[C@@H](OC)[C@H]1CC[C@H]2[C@@H]3CC[C@H]4C[C@H](O)CC[C@]4(C)[C@H]3CC[C@]12C` yielded a Ks of 802 nM.
The figure for `Cc1ccc(C#C[C@H]2CC[C@H]3[C@@H]4CC[C@H]5C[C@H](O)CC[C@]5(C)[C@H]4CC[C@]23C)cc1` is 4100 nM; for `COc1ccc(C#C[C@H](O)[C@H]2CC[C@H]3[C@@H]4CC[C@H]5C[C@H](O)CC[C@]5(C)[C@H]4CC[C@]23C)cc1` it is 1640 nM; for `C=C=C[C@@H](O)[C@H]1CC[C@H]2[C@@H]3CC[C@H]4C[C@H](O)CC[C@]4(C)[C@H]3CC[C@]12C` it is 2.8 nM.
The figure for `C=C=C[C@H](O)[C@H]1CC[C@H]2[C@@H]3CC[C@H]4C[C@H](O)CC[C@]4(C)[C@H]3CC[C@]12C` is 810 nM; for `C#C[C@@H](O)[C@H]1CC[C@H]2[C@@H]3CC[C@H]4C[C@H](O)CC[C@]4(C)[C@H]3CC[C@]12C` it is 145 nM; for `C#C[C@H](OC)[C@H]1CC[C@H]2[C@@H]3CC[C@H]4C[C@H](O)CC[C@]4(C)[C@H]3CC[C@]12C` it is 924 nM.
Under `C#CC(=O)[C@H]1CC[C@H]2[C@@H]3CC[C@H]4C[C@H](O)CC[C@]4(C)[C@H]3CC[C@]12C` stands 844 nM; under `COc1ccc(C#C[C@@H](O)[C@H]2CC[C@H]3[C@@H]4CC[C@H]5C[C@H](O)CC[C@]5(C)[C@H]4CC[C@]23C)cc1`, 870 nM; under `CC(O)C#C[C@H]1CC[C@H]2[C@@H]3CC[C@H]4C[C@H](O)CC[C@]4(C)[C@H]3CC[C@]12C` (stereo partly drawn), 946 nM.
Take `CC(=O)[C@H]1CC[C@H]2[C@@H]3CC[C@H]4C[C@H](O)CC[C@]4(C)[C@H]3CC[C@]12C`: the Ks worked out at 198 nM.
The figure for `C[C@]12CC[C@@H](O)C[C@@H]1CC[C@@H]1[C@@H]2CC[C@]2(C)[C@@H](C#CBr)CC[C@@H]12` is 350 nM.
The figure for `C#C[C@H](O)[C@H]1CC[C@H]2[C@@H]3CC[C@H]4C[C@H](O)CC[C@]4(C)[C@H]3CC[C@]12C` is 494 nM.
